Screening results (PubChem)
Rows were chosen to be rich in hits. Some 9.2% of all compounds tested hit in one or more screens of this group.
ERb SRC1 inh – blocks coactivator binding to human estrogen receptor beta; Q92731; TR-FRET ER-beta LBD / SRC1-Cy5 peptide binding; receptor agonist-loaded with 1 µM estradiol; inhibition, % at 25.6 µM; 1.3% of 86,000 active;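 active means compounds whose percent inhibition of the receptor-coactivator binding signal exceeds about 50% in the single-dose screen, limit read from the data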;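 further: 0% = receptor plus peptide wells without compound and 100% = peptide-only wells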
Target sequence (Q92731 whole entry, looked up, the tested form may be a part): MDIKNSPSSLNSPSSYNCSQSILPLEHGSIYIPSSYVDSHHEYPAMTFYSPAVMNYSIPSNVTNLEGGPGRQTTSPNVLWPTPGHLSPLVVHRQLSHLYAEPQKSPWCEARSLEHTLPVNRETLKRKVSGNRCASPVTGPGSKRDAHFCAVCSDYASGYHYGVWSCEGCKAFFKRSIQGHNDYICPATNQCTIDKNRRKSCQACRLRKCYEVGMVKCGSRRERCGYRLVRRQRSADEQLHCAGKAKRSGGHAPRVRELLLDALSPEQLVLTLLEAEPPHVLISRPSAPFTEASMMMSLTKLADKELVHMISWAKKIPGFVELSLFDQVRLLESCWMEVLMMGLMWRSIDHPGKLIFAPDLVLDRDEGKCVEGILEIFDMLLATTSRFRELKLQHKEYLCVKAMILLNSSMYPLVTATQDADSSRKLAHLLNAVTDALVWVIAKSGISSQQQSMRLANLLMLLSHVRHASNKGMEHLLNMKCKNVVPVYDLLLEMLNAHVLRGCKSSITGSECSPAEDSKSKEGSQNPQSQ
H69AR inhibit – blocks growth of human H69AR lung tumor cells. H69AR lung tumor viability, ATP luminescence, 72 h; hits give low values. viability, % at 10 µM. 6% of 85,000 active;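 active means viability at or below 40%; inactive means viability above 40%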;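 further: multidrug resistant small cell line overexpressing MRP-1 efflux transporter; 100% = mean luminescence of untreated control wells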
Fibroblast inh – blocks proliferation of human lung fibroblasts. LL 47 human lung fibroblast viability, ATP luminescence; hits give low values. viability, % at 10 µM. 1.1% of 85,000 active;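 active means viability at or below 50% in the single dose screen; inactive means viability above 50%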;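 further: compound exposure lasted 72 h before the ATP readout; 100% = median luminescence of untreated cell-only wells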
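Test system: LL 47 human lung fibroblasts / Quantity: 1,150 cells in each well / Medium: IMEM growth medium with 15% fetal bovine serum / Incubation: 72 h compound exposure at 37 °C after overnight plating / Detection: CellTiter-Glo luminescence measuring cellular ATP / Read-out: % viability versus median cells-only luminescence / Benchmarks: cell-only wells, no compound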
ERa coact pot – ER-alpha (human) coactivator binding potentiation; P03372; TR-FRET ERalpha-LBD/SRC-Cy5 coactivator binding, 2 h; 100 = basal binding, no effect; coactivator binding (% of control), % at 25.6 µM; 1.3% of 86,000 active; AID 639; in the data active means activity above about 200%;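 further: binding measured in presence of low estradiol as agonist stimulus; 0% = peptide alone without receptor and 100% = receptor with peptide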
ERa coact inh – ER-alpha (human) coactivator binding inhibition; 1.7% of 86,000 active; TR-FRET ER-alpha LBD / SRC-1 peptide, estradiol-bound; inhibition, % at 25.6 µM; AID 629; P03372; in the data active means inhibition above about 50%;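 further: 0% = receptor plus peptide control and 100% = peptide only without receptor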
HUVEC inhibit – inhibitors of human endothelial cell proliferation; HUVEC proliferation, CellTiter-Glo luminescence, 72 h; hits give low values; viability, % at 10 µM (by protocol); 1.1% of 86,000 active; AID 648;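 active means viability at or below 30%; inactive means viability above 30%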;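 further: 100% = median luminescence of DMSO-only cell control wells on each plate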
Starred values were filed as active, the others as inactive; nt = no result shown; [ ] = remark or other dose.

SMILES	ERb SRC1 inh	H69AR inhibit	Fibroblast inh	ERa coact pot	ERa coact inh	HUVEC inhibit
COc1ccccc1CCNC(=O)c1ccc(C)o1	-2	93	104	116	-1	101
COc1ccccc1NC(=O)NC(=O)N(C(C)C)S(C)(=O)=O	-9	85	104	94	1	85
O=c1[nH]c2ccc(Cl)cc2c(-c2ccccc2)c1CN1CCOCC1	0	101	89	87	0	92
Cc1ccc(C)n1-c1cccc(C(=O)O)c1	25	101	106	328*	0	108
Cc1cc(C)c(C)c(C(=O)CSc2nnc(-c3ccc4[nH]c(C)c(C)c4c3)o2)c1C	-6	8.7*	44*	103	-8	36
COCCOC(=O)c1c(C)nc(SCC(=O)Nc2ccc(C)cc2)c(C#N)c1-c1ccco1	-3	53	88	132	-3	77
CCN(CC)S(=O)(=O)c1ccc(NC(=O)Cn2cnc3ccccc3c2=O)cc1	2	91	106	109	-4	102
O=S1(=O)CCN2C(=N1)Sc1c2ccc2c1CCCC2	-2	91	85	99	-5	61
CC1(C)Cc2c(C#N)c(N3CCN(C(=O)c4ccco4)CC3)nc(Cc3ccccc3)c2CO1	18	55	79	83	25	21*
O=C1CSC(=S)N1CC1CCCO1 (configuration not stated)	-2	20*	93	95	6	95
COc1ccc(CC(=O)Nc2ccc(-c3noc(-c4ccc(Cl)cc4)n3)cc2)cc1	40	5.1*	19*	128	66*	43
Cc1ccc2cccc(NC(=S)NC(=O)c3c(Br)cnn3C)c2n1	8	26*	82	108	19	62
COc1ccc(-n2c(SCC(=O)Nc3sc4c(c3C#N)CCCC4)nnc2-c2ccccc2OC)cc1	-6	92	104	101	-2	84
O=C(Cn1nc(-c2ccccc2)c2ccccc2c1=O)Nc1ccc2c(c1)nc1n2CCOC1	47	29*	102	209*[fluorescence artefact?]	22	103
CCn1c(CCNC(=O)c2ccc(F)cc2)nc2ccccc21	-10	83	99	112	-5	100
Cc1cccc2cc(CN(CC3CCCO3)C(=O)NC3CCCCC3)c(=O)[nH]c12 (configuration not stated)	-6	74	95	114	-4	102
CC(C)C(=O)NC(c1ccco1)c1ccc2cccnc2c1O (configuration not stated)	8	1.9*	14*	95	3	2.1*
Cc1ccc(S(=O)(=O)N(CC(=O)NCc2ccco2)Cc2ccccc2F)cc1	-8	85	107	99	-6	100
O=C(/C=C/c1ccc(Cl)c(Cl)c1)n1cccn1	-8	10*	86	133	-4	79
O=C(COC(=O)CCCN1C(=O)c2ccccc2C1=O)Nc1ncc(Cl)cc1Cl	58*[fluorescence artefact?]	85	91	48	69*[fluorescence artefact?]	89
COc1ccc(-c2nc(N)ncc2Oc2ccccc2Br)c(O)c1	36	38*	84	241*[fluorescence artefact?]	24	92
CCCCC(C)n1[nH]c(=O)cc1N (configuration not stated)	-8	92	97	110	-5	97
C[C@@H]1CCC[C@H](C)N1NC(=O)c1ccc(Cl)c(S(N)(=O)=O)c1	49	91	105	97	24	103
CCOC(=O)c1ccc(N2C(=O)c3n[nH]c(C)c3C2c2ccc(OC)cc2)cc1 (configuration not stated)	-7	93	98	110	99*[fluorescence artefact?]	99
CN1CCN(c2ccc(NC(=O)COc3ccccc3Cl)cc2)CC1	72*[fluorescence artefact?]	86	101	28	57*[fluorescence artefact?]	90
SMILES	ERb SRC1 inh	H69AR inhibit	Fibroblast inh	ERa coact pot	ERa coact inh	HUVEC inhibit
O=C(Cn1c(=O)n(Cc2ccccc2)c(=O)c2ccccc21)NCc1ccco1	8	nt	nt	120	6	nt
COc1ccc(Cc2nc(-c3ccc(NC(=O)c4cccnc4)cc3)no2)cc1	-5	6.0*	102	110	-5	120
Cn1c(SCC(=O)Nc2nccs2)nnc1-c1ccc(S(=O)(=O)N2CCCC2)cc1	5	86	97	41	11	105
Cc1ccc(-n2nc3c(c2NC(=O)c2cccs2)CSC3)cc1	6	95	87	154	12	81
Cc1ccc2c(c1)N(C(=O)NC1CCCCC1)C(C)(C)CC2C (configuration not stated)	-2	40	99	107	7	85
CCn1c(=O)cc(OCC(=O)Nc2ccc(Cl)cn2)c2ccccc21	18	90	70	174	16	61
O=C(CCNS(=O)(=O)c1cccc2nonc12)NCc1cccs1	-23	89	98	117	-20	99
C=CCSc1nnc(NC(=O)COc2ccc3ccccc3c2)s1	-10	101	99	134	-11	94
CCN(CC)C(=O)CSc1ccccc1N	-4	71	103	119	-4	89
O=C1/C(=C\c2ccc3ccccc3c2)CCCc2ccccc21	0	17*	64	120	-13	64
COC(=O)c1ccc(CSc2ncnc3ccccc23)o1	-10	43	98	116	-6	79
N=c1cc(C2(O)CCCCC2)n2c(nc3ccccc32)s1	-11	6.8*	96	129	0	65
NC(=O)/C(=N\OC(=O)c1ccco1)c1nc(-c2ccc(Br)cc2)cs1	47	62	97	86	66*[fluorescence artefact?]	53
CC1(C)Cc2c(cnn2-c2ccccc2)-c2c1c1ccccc1n2CC(O)CBr (configuration not stated)	3	16*	82	97	3	58
CCOC(=O)c1c(NC(=O)C2CCCO2)sc(C(=O)OC(C)(C)C)c1C (configuration not stated)	-8	10*	85	123	5	72
COc1ccc2[nH]c(=O)c(CN(CCO)S(=O)(=O)c3c(C)ccc4nsnc34)cc2c1	1	77	101	104	-1	96
c1ccc(-c2nc(NCCCN3CCOCC3)c3ccccc3n2)cc1	-16	26*	99	126	-29	83
Cc1cc(C)c2nc(-c3ccccn3)cc(C(=O)Nc3cc(C)on3)c2c1	10	34*	81	102	6	50
Cc1ccc(-c2onc3ccc(C4(C)OCCO4)cc23)cc1	-8	98	100	103	-8	109
COc1ccc(N2CCN(Cc3nc(N)nc(Nc4ccc(C)c(Cl)c4)n3)CC2)cc1	-4	23*	98	120	-24	64
O=C(Cn1nc(-c2ccc(Cl)cc2)ccc1=O)NCCCN1CCN(Cc2ccccc2)CC1	1	98	96	108	3	80
CCS(=O)(=O)N1Cc2ccccc2CC1C(=O)N1CCN(c2cccc(C)c2C)CC1 (configuration not stated)	51*	88	93	61	80*[fluorescence artefact?]	110
CC(C)(C)NC(=O)Cc1ccc(S(=O)(=O)N2CCCC2)s1	40	92	94	54	58*[fluorescence artefact?]	100
